Reference: ChEMBL document CHEMBL4000147, “Pyrrolo[2,3-b]pyridine derivatives as potent Bruton's tyrosine kinase inhibitors” (Bioorg Med Chem, 2015)

What was measured:
[1] = target: T1, Tyrosine-protein kinase BTK (Homo sapiens, UniProt Q06187); test: Inhibition of recombinant human His-tagged full length BTK expressed in baculovirus using biotin labeled peptide substrate after 1 hr by HRTF kinase/TR-FRET assay
[2] = target: T1, Tyrosine-protein kinase BTK; test: Inhibition of BTK in human Ramos cells assessed as inhibition of anti human IgM-induced calcium influx preincubated for 20 mins in dark followed by anti human IgM induction for 8 mins by FLIPR assay; format: cell-based
[3] = Clearance in Sprague-Dawley rat at 4 mg/kg, po by LC/MS/MS analysis; format: ADME, organism-based; conditions: in vivo
Summary of the method: (§1)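 Three male SD rats (180–240 g) dosed orally, 4 mg/kg, dosing volume 5 mL/kg. Blood sampled at 2, 5, 15, 30 min and 1, 2, 4, 6, 8, 10, 24 h, centrifuged 4000 rpm 5 min at 4 °C. Plasma analysed after protein precipitation by LC/MS/MS in SRM mode with internal standard. Parameters from concentration–time data by noncompartmental analysis.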

[4] = Half life in Sprague-Dawley rat at 4 mg/kg, po by LC/MS/MS analysis; format: ADME, organism-based; conditions: in vivo; summary of the method: as §1
[5] = AUClast in Sprague-Dawley rat at 4 mg/kg, po by LC/MS/MS analysis; format: ADME, organism-based; parameters: dose 4 mg/kg, route oral, time 0 - last; conditions: in vivo; summary of the method: as §1
[6] = Cmax in Sprague-Dawley rat at 4 mg/kg, po by LC/MS/MS analysis; format: ADME, organism-based; parameters: dose 4 mg/kg, route oral; conditions: in vivo; summary of the method: as §1
[7] = Tmax in Sprague-Dawley rat at 4 mg/kg, po by LC/MS/MS analysis; format: ADME, organism-based; conditions: in vivo; summary of the method: as §1

T1 sequence (Q06187 whole entry): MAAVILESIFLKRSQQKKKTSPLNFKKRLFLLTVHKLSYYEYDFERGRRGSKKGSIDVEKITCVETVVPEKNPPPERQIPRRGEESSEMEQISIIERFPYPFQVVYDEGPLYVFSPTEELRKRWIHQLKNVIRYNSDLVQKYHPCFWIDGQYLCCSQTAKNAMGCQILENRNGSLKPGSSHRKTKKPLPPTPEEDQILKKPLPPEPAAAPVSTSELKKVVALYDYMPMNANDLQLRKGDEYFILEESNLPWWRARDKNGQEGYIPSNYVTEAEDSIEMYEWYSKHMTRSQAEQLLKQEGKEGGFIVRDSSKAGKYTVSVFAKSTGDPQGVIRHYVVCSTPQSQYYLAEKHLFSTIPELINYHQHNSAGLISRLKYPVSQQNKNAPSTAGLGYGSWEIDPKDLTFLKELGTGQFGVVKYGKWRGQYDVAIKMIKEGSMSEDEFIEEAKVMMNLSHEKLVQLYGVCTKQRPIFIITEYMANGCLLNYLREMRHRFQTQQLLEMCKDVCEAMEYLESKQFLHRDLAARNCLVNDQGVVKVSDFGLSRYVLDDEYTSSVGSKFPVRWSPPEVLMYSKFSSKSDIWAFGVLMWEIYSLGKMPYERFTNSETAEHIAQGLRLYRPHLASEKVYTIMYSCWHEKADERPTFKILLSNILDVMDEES

Row | IC50 [1] [nM] | IC50 [2] [nM] | CL/F [3] [mL/min/kg] | half-life [4] [h] | AUC(0-t) [5] [ng·h/mL] | Cmax [6] [ng/mL] | Tmax [7] [h] | SMILES
1 | 18.1 | 69 | – | – | – | – | – | O=c1c2c(F)cc(C3CC3)cc2ccn1-c1cccc(-c2ccnc3[nH]c(-c4ccc(CN5CCOCC5)cc4)cc23)c1CO
2 | 12.1 | 94.2 | – | – | – | – | – | CN(C)C(=O)c1ccc(-c2cc3c(-c4cccc(-n5ccc6cc(C7CC7)cc(F)c6c5=O)c4CO)ccnc3[nH]2)cc1
3 | – | – | 53.3 | 4.4 | 1050 | 134 | 4 | CN1CCN(c2ccc(Nc3cc(-c4cccc(-n5ccc6cc(C7CC7)cc(F)c6c5=O)c4CO)cn(C)c3=O)nc2)CC1
4 | 20.6 | 9.5 | – | – | – | – | – | Cn1ccc(-c2cc3c(-c4cccc(-n5ccc6cc(C7CC7)cc(F)c6c5=O)c4CO)ccnc3[nH]2)n1
5 | 6 | 14 | 20 | 8.9 | 3420 | 739 | 1.9 | CN(C)C(=O)N1CC=C(c2cc3c(-c4cccc(-n5ccc6cc(C7CC7)cc(F)c6c5=O)c4CO)ccnc3[nH]2)CC1
6 | 78.1 | 69 | – | – | – | – | – | CC(=O)c1cc(-c2cc3c(-c4cccc(-n5ccc6cc(C7CC7)cc(F)c6c5=O)c4CO)ccnc3[nH]2)cs1
7 | 38 | 52 | – | – | – | – | – | O=C(c1ccc(-c2cc3c(-c4cccc(-n5ccc6cc(C7CC7)cc(F)c6c5=O)c4CO)ccnc3[nH]2)cc1)N1CCCCC1
8 | 9.7 | 27 | – | – | – | – | – | CN(C)S(=O)(=O)N1CC=C(c2cc3c(-c4cccc(-n5ccc6cc(C7CC7)cc(F)c6c5=O)c4CO)ccnc3[nH]2)CC1
9 | > 5000 | > 5000 | – | – | – | – | – | CN(C)C(=O)N1CC=C(c2cc3c(-c4cccc(-n5ccc6cc(C7CC7)cc(F)c6c5=O)c4CO)cccc3[nH]2)CC1
10 | 6.7 | 12 | – | – | – | – | – | CC(=O)N1CC=C(c2cc3c(-c4cccc(-n5ccc6cc(C7CC7)cc(F)c6c5=O)c4CO)ccnc3[nH]2)CC1

More lines, now with the values behind:

Row | SMILES | IC50 [1] [nM] | IC50 [2] [nM] | CL/F [3] [mL/min/kg] | half-life [4] [h] | AUC(0-t) [5] [ng·h/mL] | Cmax [6] [ng/mL] | Tmax [7] [h]
11 | O=C(N1CC=C(c2cc3c(-c4cccc(-n5ccc6cc(C7CC7)cc(F)c6c5=O)c4CO)ccnc3[nH]2)CC1)N1CCOCC1 | 7.3 | 42 | – | – | – | – | –
12 | COc1ccc(-c2cc3c(-c4cccc(-n5ccc6cc(C7CC7)cc(F)c6c5=O)c4CO)ccnc3[nH]2)cn1 | 68.3 | 196 | – | – | – | – | –
13 | CN(C)C(=O)N1CC=C(c2cc3c(-c4cccc(-n5ccc6cc(C7CC7)cc(F)c6c5=O)c4CO)ncnc3[nH]2)CC1 | – | – | 43.3 | 5.4 | 1790 | 422 | 0.8
14 | CC(=O)c1ccc(-c2cc3c(-c4cccc(-n5ccc6cc(C7CC7)cc(F)c6c5=O)c4CO)ccnc3[nH]2)cc1 | 21.3 | 32 | – | – | – | – | –
15 | Nc1cccc(-c2cc3c(-c4cccc(-n5ccc6cc(C7CC7)cc(F)c6c5=O)c4CO)ccnc3[nH]2)c1 | 110 | 2410 | – | – | – | – | –
16 | Cc1cc2c(-c3cccc(-n4ccc5cc(C6CC6)cc(F)c5c4=O)c3CO)ccnc2[nH]1 | 395 | 213 | – | – | – | – | –
17 | O=c1c2c(F)cc(C3CC3)cc2ccn1-c1cccc(-c2ccnc3[nH]c(C4=CCN(C5COC5)CC4)cc23)c1CO | 31.4 | 3 | – | – | – | – | –
18 | CS(=O)(=O)N1CC=C(c2cc3c(-c4cccc(-n5ccc6cc(C7CC7)cc(F)c6c5=O)c4CO)ccnc3[nH]2)CC1 | 7.1 | 410 | – | – | – | – | –
19 | O=C(C1CC1)N1CC=C(c2cc3c(-c4cccc(-n5ccc6cc(C7CC7)cc(F)c6c5=O)c4CO)ccnc3[nH]2)CC1 | 10.4 | 16 | – | – | – | – | –
20 | O=c1c2c(F)cc(C3CC3)cc2ccn1-c1cccc(-c2ccnc3[nH]c(C4=CCNCC4)cc23)c1CO | 28.3 | 3 | – | – | – | – | –
21 | CN(C)C(=O)c1ccc(-c2nc3c(-c4cccc(-n5ccc6cc(C7CC7)cc(F)c6c5=O)c4CO)ccnc3[nH]2)cc1 | 33.3 | 92.7 | – | – | – | – | –
22 | O=c1c2c(F)cc(C3CC3)cc2ccn1-c1cccc(-c2ccnc3[nH]c(-c4ccc(O)cc4)cc23)c1CO | 39.8 | 110 | – | – | – | – | –
23 | COc1ccc(-c2cc3c(-c4cccc(-n5ccc6cc(C7CC7)cc(F)c6c5=O)c4CO)ccnc3[nH]2)cc1 | 27.3 | 56.3 | – | – | – | – | –
